Experiments:
Mus musculus [1] = species: Mus musculus; experiment: Antagonism of tetrabenazine (TBZ)-induced depression in mice measured for ptosis; assay type: functional; settings: Mus musculus; read-out: ED50
Method in brief: (§1)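 Nonfasted male Swiss Webster mice, 18–24 g, ten per dose level and in saline controls. Test compound given ip 30 min before tetrabenazine 32 mg/kg ip; dose expressed as free base. Motor activity and ptosis scored. Control response ≤90% corrected by Abbott's formula.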

Mus musculus [2] = species: Mus musculus; experiment: Antagonism of tetrabenazine (TBZ)-induced depression measured in mice by motor activity; assay type: functional; settings: Mus musculus; read-out: ED50; method in brief: as §1
Mus musculus [3] = species: Mus musculus; experiment: Gross behavioral effects ascertained in mice; W indicates weak stimulant or depressant activity of little significance.; assay type: functional, organism-based
Method in brief: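 Male Swiss Webster mice, 18–24 g, three per dose, given ip doses of 1, 3, 10, 30, 100 and 300 mg/kg. Observed for gross behavior and held for 4 days. Scored as weak (W), stimulant (S), depressant (D) or convulsant (C).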

[4] = target: Sodium-dependent dopamine transporter (Rattus norvegicus, UniProt P23977); experiment: Inhibition of the uptake of tritiated dopamine (DA) in rat synaptosomes; assay type: subcellular, Brain
Sequence of Sodium-dependent dopamine transporter (P23977 whole entry): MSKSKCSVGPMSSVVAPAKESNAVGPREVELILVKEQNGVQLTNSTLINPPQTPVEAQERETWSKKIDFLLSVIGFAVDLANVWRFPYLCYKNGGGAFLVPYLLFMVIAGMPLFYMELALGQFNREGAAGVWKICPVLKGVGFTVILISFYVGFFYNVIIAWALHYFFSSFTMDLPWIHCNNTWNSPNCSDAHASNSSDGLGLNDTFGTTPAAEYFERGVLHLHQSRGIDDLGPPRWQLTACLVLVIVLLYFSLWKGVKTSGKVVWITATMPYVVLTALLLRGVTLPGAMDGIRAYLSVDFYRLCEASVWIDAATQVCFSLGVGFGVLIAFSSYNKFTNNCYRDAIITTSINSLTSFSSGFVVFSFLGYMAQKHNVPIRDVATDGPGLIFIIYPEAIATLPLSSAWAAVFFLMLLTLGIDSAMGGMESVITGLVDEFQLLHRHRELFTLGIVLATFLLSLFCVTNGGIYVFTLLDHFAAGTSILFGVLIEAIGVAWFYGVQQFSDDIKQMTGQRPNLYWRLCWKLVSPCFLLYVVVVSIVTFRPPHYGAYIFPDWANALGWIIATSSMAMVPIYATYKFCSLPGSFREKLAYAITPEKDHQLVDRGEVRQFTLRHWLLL

[5] = target: Norepinephrine transporter (Rattus norvegicus, UniProt Q9WTR4); experiment: Inhibition of uptake of tritiated norepinephrine (NE) in rat synaptosomes; assay type: subcellular, Brain
Sequence of Norepinephrine transporter (Q9WTR4 whole entry): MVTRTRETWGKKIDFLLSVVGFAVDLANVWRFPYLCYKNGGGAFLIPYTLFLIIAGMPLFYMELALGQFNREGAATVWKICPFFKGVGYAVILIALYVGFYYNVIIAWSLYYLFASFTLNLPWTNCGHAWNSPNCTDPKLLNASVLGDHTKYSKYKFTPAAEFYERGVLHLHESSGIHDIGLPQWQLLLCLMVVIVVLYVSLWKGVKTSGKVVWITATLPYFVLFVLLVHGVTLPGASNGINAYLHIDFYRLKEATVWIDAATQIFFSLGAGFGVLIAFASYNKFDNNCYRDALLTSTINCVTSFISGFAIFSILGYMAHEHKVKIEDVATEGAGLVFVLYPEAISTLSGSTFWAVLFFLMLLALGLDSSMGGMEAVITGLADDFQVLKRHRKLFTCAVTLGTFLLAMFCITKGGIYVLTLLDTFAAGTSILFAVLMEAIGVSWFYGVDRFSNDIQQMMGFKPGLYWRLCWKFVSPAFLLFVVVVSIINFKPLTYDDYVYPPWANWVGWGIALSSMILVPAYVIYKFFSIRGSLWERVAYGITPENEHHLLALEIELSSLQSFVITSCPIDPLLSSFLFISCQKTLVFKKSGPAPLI

[6] = target: Sodium-dependent dopamine transporter (Rattus norvegicus) (UniProt P23977); experiment: Ability to inhibit the uptake of [3H]dopamine (DA) 0.1 uM concentration at rat brain synaptosomes; assay type: functional, subcellular
Sequence of Sodium-dependent dopamine transporter (Rattus norvegicus) (P23977 whole entry): as the sequence (P23977 whole entry) above
Method in brief: (§2)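 Male Wistar rat brain synaptosomes (P2 fraction): hypothalamus for NE, striatum for DA, cerebral cortex for 5-HT. Buffer is Tris- or HEPES-buffered salt medium with glucose, ascorbate and nialamide, pH 7.4 at 37 °C. Preincubated 10 min at 37 °C with compound. Uptake started with [3H]NE 100–300 nM, [3H]DA 50–300 nM or [3H]5-HT 100–200 nM, incubated 3 min (DA) or 6–10 min (NE, 5-HT). Blanks held on ice. Filtered, counted by scintillation.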

[7] = target: Sodium-dependent serotonin transporter (Rattus norvegicus) (UniProt P31652); experiment: Ability to inhibit the uptake of [3H]- serotonin(5-HT) 0.1 uM concentration at rat brain synaptosomes; assay type: functional, subcellular; method in brief: as §2
Sequence of Sodium-dependent serotonin transporter (Rattus norvegicus) (P31652 whole entry): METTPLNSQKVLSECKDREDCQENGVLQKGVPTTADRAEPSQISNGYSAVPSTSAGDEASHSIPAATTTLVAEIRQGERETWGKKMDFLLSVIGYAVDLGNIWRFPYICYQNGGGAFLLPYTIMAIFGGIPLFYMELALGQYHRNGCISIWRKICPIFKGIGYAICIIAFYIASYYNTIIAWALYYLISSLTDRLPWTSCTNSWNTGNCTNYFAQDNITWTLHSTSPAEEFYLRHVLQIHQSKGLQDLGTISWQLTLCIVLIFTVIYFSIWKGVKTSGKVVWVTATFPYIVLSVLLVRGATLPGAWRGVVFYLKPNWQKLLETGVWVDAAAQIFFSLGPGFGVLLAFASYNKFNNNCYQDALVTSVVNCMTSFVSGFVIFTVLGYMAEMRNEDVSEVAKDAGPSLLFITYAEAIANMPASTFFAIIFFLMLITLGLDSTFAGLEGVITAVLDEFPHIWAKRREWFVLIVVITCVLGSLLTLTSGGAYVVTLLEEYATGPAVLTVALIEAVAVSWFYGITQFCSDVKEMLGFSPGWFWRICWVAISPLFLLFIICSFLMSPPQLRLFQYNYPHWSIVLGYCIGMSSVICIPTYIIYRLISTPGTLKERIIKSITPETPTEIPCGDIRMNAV

[8] = target: D(2) dopamine receptor (Rattus norvegicus) (UniProt P61169); experiment: Binding affinity towards dopamine receptor D2 at 1.0 uM concentration
Sequence of D(2) dopamine receptor (Rattus norvegicus) (P61169 whole entry): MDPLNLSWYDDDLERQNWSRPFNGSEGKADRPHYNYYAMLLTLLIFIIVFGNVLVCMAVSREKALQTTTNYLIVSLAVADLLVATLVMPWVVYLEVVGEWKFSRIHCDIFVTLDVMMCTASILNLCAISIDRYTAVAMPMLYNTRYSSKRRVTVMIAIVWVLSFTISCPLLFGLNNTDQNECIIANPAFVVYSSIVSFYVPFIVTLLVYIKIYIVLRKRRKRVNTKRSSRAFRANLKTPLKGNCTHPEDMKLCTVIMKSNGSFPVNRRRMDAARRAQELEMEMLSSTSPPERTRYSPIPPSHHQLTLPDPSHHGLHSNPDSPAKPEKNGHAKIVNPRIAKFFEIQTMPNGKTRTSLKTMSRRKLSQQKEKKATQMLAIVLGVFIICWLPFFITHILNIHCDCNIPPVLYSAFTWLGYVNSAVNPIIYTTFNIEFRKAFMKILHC
Method in brief: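 Rat brain crude synaptic membranes in 20 mM NaHEPES pH 7.5. Ligands: α1 cortex […] 0.4 nM, nonspecific with (-)-NE 100 μM, 30 min at 25 °C. […] D2 striatum [3H]spiperone 0.05 nM with (+)-butaclamol 1 μM, 45 min at 37 °C. S1 cortex [3H]5-HT 1 nM plus glutathione and MgCl2, with 5-HT 10 μM, 20 min at 37 °C. […] Samples filtered on GF/B and counted.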

[9] = target: Norepinephrine transporter (Rattus norvegicus) (UniProt Q9WTR4); experiment: Ability to inhibit the uptake of [3H]norepinephrine (NE) 0.1 uM concentration at rat brain synaptosomes; assay type: functional, subcellular; method in brief: as §2
Sequence of Norepinephrine transporter (Rattus norvegicus) (Q9WTR4 as listed by the source): as the sequence (Q9WTR4 whole entry) above

Structure (SMILES)	ED50 (Mus musculus [1]) [mg/kg]	ED50 (Mus musculus [2]) [mg/kg]	behavior (Mus musculus [3])	Ki [4] [nM]	Ki [5] [nM]	inhibition [6] [%]	inhibition [7] [%]	inhibition [8] [%]	inhibition [9] [%]
Clc1ccc([C@@H]2CN3CCC[C@H]3c3ccccc32)cc1Cl	8	~41	Weak	30.8	16	–	–	–	–
Br.F[C@]1(c2ccccc2)CN2CCC[C@H]2c2ccccc21	1.2	~3	Weak	–	30.7	26	6	–	–
FC(F)(F)c1ccc2c(c1)[C@H]1CCCN1C[C@H]2c1ccccc1	–	–	–	11.2	3.1	–	–	–	–
O=C(Nc1ccccc1)Nc1ccc([C@@H]2CN3CCC[C@@H]3c3ccccc32)cc1	–	–	–	24.5	117	–	–	–	–
Clc1ccc([C@@H]2CN3CCC[C@@H]3c3ccccc32)c(Cl)c1	~1	~2	–	–	–	–	–	–	–
NC(=O)c1ccc([C@@H]2CN3CCC[C@@H]3c3ccccc32)cc1	–	–	–	84.5	90.2	–	–	–	–
Br.Oc1ccc([C@@H]2CN3CCC[C@H]3c3ccccc32)cc1O	1.8	> 30	Partial stimulant	32.6	22.3	–	–	6	–
CC(=O)Nc1ccc([C@@H]2CN3CCC[C@H]3c3ccccc32)cc1	1.8	4.4	Weak	–	–	57	–	–	27
COc1ccc(NC(=O)Nc2ccc([C@@H]3CN4CCC[C@H]4c4ccccc43)cc2)cc1	–	–	–	8.8	15	–	–	–	–
c1ccc([C@H]2CN3CCCC[C@H]3c3ccccc32)cc1	> 30	> 30	Weak	> 1000	13.7	–	–	–	–
CCn1cc(C(=O)O)c(=O)c2ccc(Cc3ccccc3)nc21 [AMFONELIC ACID]	–	–	–	7.2	41.1	–	–	–	–
O=C(O)c1ccccc1[C@@H]1CN2CCC[C@@H]2c2ccccc21	–	–	–	–	–	3	6	–	0
Br.c1ccc([C@@H]2Cc3ccccc3[C@@H]3CCCN23)cc1	0.87	> 30	Weak	–	–	0	–	–	7
Br.Clc1ccc2c(c1)[C@H]1CCCN1C[C@H]2c1ccccc1	~0.5	~0.3	–	2.5	0.62	–	–	–	–
O=C(O)c1ccccc1[C@@H]1CN2CCC[C@H]2c2ccccc21	–	–	–	–	–	5	1	–	1
FC(F)(F)c1cccc([C@@H]2CN3CCC[C@@H]3c3ccccc32)c1 (stereo in doubt; (+)-37b)	–	–	–	25.7	1.5	–	–	–	–
Br.c1csc([C@H]2CN3CCC[C@H]3c3ccsc32)c1	~30	~24	Weak	39.8	14.6	–	–	–	–
Br.O[C@@]1(c2ccccc2)CN2CCC[C@H]2c2ccccc21	6.2	~25	Weak	258	40.8	–	–	–	–
Br.CS(=O)(=O)c1ccc([C@@H]2CN3CCC[C@H]3c3ccccc32)cc1	17.7	> 30	Weak	–	–	–	–	–	–
Clc1ccc([C@@H]2CN3CCC[C@H]3c3ccccc32)cc1	5.4	8.1	Weak	–	–	–	–	–	–
Br.O=[N+]([O-])c1ccc([C@@H]2CN3CCC[C@@H]3c3ccccc32)cc1	0.08	0.17	Weak	94.2	3.4	–	–	–	–
FC(F)(F)c1cccc([C@@H]2CN3CCCC3c3cc(Cl)ccc32)c1 (stereo not given in full)	–	–	–	168	32.6	–	–	–	–
COc1cccc2c1[C@H](c1ccccc1)CN1CCC[C@H]21	1.2	10	Weak	12.3	11.5	–	–	–	–
Br.Cn1ccc2c1[C@@H](c1ccccc1)CN1CCC[C@@H]21	~0.75	2.4	Weak	9.8	7.5	–	–	–	–
CSc1ccc([C@@H]2CN3CCC[C@@H]3c3ccccc32)cc1 (stereo in doubt; (-)-48b)	–	–	–	–	–	–	–	5	–

Structure (SMILES)	ED50 (Mus musculus [1]) [mg/kg]	ED50 (Mus musculus [2]) [mg/kg]	behavior (Mus musculus [3])	Ki [4] [nM]	Ki [5] [nM]	inhibition [6] [%]	inhibition [7] [%]	inhibition [8] [%]	inhibition [9] [%]
FC(F)(F)c1ccc([C@@H]2CN3CCC[C@@H]3c3ccccc32)cc1	~2	> 3	–	128	10.6	–	–	–	–
FC(F)(F)c1cc([C@@H]2CN3CCC[C@H]3c3ccccc32)cc(C(F)(F)F)c1	–	–	–	–	–	-3	-3	–	0
FC(F)(F)c1cc([C@@H]2CN3CCC[C@@H]3c3ccccc32)cc(C(F)(F)F)c1	–	–	–	–	–	5	25	–	58
c1ccc(C[C@@H]2CN3CCC[C@H]3c3ccccc32)cc1	–	–	–	–	–	15	-3	–	100
Br.Oc1ccccc1[C@@H]1CN2CCC[C@@H]2c2ccccc21	~2	> 3	Weak	360	8.8	–	–	–	–
FC(F)(F)c1ccccc1[C@@H]1CN2CCC[C@H]2c2ccccc21	–	–	–	–	–	0	4	–	12
CCCCc1ccc([C@@H]2CN3CCC[C@@H]3c3ccccc32)cc1	9.1	> 60	Weak	230	29.9	–	–	–	–
CN1Cc2c(N)cccc2C(c2ccccc2)C1 (stereo not given) [NOMIFENSINE]	0.11	0.18	Partial stimulant	–	–	–	–	–	–
Br.Brc1ccccc1[C@@H]1CN2CCC[C@@H]2c2ccccc21	~1	~0.6	–	26.5	1.5	–	–	–	–
Br.COc1ccc([C@@H]2CN3CCC[C@@H]3c3ccccc32)cc1	0.03	0.27	Weak	5.2	0.79	–	–	–	–
C[C@@]12CCCN1C[C@H](c1ccc(Cl)cc1)c1ccccc12	1.5	6.8	Weak	7.6	3.8	–	–	–	–
FC(F)(F)c1cccc([C@@H]2CN3CCC[C@@H]3c3cccc(Cl)c32)c1	–	–	–	–	~100	8	5	–	–
C[C@@]12CCCN1C[C@@H](c1ccc(Cl)cc1)c1ccccc12	–	–	Weak	~100	~100	–	21	–	–
COc1ccc2c(c1)[C@H]1CCCN1C[C@H]2c1ccccc1	–	–	–	2.8	2.2	–	–	–	–
Clc1cccc2c1[C@H](c1ccccc1)CN1CCC[C@H]21	–	–	–	25.3	11.6	–	–	–	–
c1ccc([C@H]2CN3CC[C@H]3c3ccccc32)cc1	1.25	~2	–	81.6	6.3	–	–	–	–
Br.c1ccc2c(c1)[C@@H](C1CCCCC1)CN1CCC[C@@H]21	1.9	6.4	Weak	604	81	–	–	–	–
CCN1Cc2ccccc2C(c2ccccc2)C1 (stereo not given)	~10	~10	Weak	36.4	5.6	–	–	–	–
Clc1ccc([C@@H]2CN3CCC[C@H]3c3cc(Cl)ccc32)cc1	~37	> 100	Weak	65.1	33.8	–	–	–	–
Br.COc1ccc([C@@H]2CN3CCC[C@H]3c3ccccc32)cc1	3	~50	Weak	119	27.6	–	–	–	–
Fc1cccc(Cl)c1[C@@H]1CN2CCC[C@@H]2c2ccccc21	> 3	> 3	–	279	11.5	–	–	–	–
O[C@]1(c2ccccc2)CN2CCC[C@H]2c2ccccc21	1.6	8.4	Weak	28.5	8.1	–	–	–	–
Cc1ccccc1[C@@H]1CN2CCC[C@@H]2c2ccccc21	~1	~1	–	117	5.6	–	–	–	–
CSc1ccccc1[C@@H]1CN2CCC[C@@H]2c2ccccc21	~0.6	~0.6	–	–	–	–	–	–	–
N#Cc1ccc([C@@H]2CN3CCC[C@@H]3c3ccccc32)cc1	~2	~2	–	–	–	–	–	–	–

From ChEMBL document CHEMBL1123812, “Pyrroloisoquinoline antidepressants. 2. In-depth exploration of structure-activity relationships” (J Med Chem, 1987)
